# Data as given in PMC5816172 (Proceedings of the National Academy of Sciences of the …, 2018).
# Entries after “also recorded” stand apart in the source; their conditions may differ.
# What was measured:
# STAT3 = assay: Phosphoarray assay in HMDM; type: cell-based, human; conditions: LPS/nigericin, 10 µM, one donor
# [1] = Human pharmacokinetic study, repeated daily oral dosing for 8 d; type: in vivo; conditions: for Cmax: both, human, plasma, oral
# In short: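 Fasted healthy subjects received repeated daily oral doses of 100, 300 or 1,000 mg for 8 d. Plasma concentrations were followed on day 1 and day 8. Group mean maximum concentration and elimination half-life were determined on day 8.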
# Fyn = assay: Phosphoarray assay in HMDM; type: cell-based, human; conditions: LPS/nigericin, 10 µM, one donor
# NLRP3-ASC [2] = target: T1, NLRP3-ASC (Mus musculus, UniProt Q8R4B8); assay: Immunoprecipitation of NLRP3-ASC association in J774A.1 cells; type: cell-based; conditions: J774A.1, LPS and nigericin
# IKK = assay: Flow cytometry of phosphokinases in spleen cells from treated mice; type: in vivo, mouse
# In short: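 Mice were given test compound or saline vehicle. Spleen-derived CD11b+CD3− cells were analysed either fresh (steady state) or after 30 min of in vitro LPS stimulation. Phosphorylation of NF-κB, IκB, IKK and IRAK4 was assessed by flow cytometry. Data are mean ± SEM.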
# Src = assay: Phosphoarray assay in HMDM; type: cell-based, human; conditions: LPS/nigericin, 10 µM, one donor
# Human safety study = type: in vivo
# In short: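 Phase 1 study in 35 healthy subjects receiving single oral doses or 8 consecutive daily doses of up to 1,000 mg. Monitoring covered treatment-emergent and non-treatment-emergent adverse events and vital signs. Serum lipids, urinalysis, liver function enzymes and acute phase proteins were compared with baseline in each cohort.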
# Human recombinant NLRP3 = Human recombinant NLRP3 (Homo sapiens, UniProt Q96P20); assay: NLRP3 ATPase activity; type: biochemical; conditions: cell-free, 1 and 10 µM
# In short: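 Cell-free ATPase activity of recombinant NLRP3 was measured with test compound (n = 3). Bay11-7082 and 3,4-methylenedioxy-β-nitrostyrene served as positive-control NLRP3 inhibitors (n = 2 each).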
# P2X7R = P2X7R (Homo sapiens, UniProt Q99572); assay: Whole-cell patch-clamp recordings on LPS-primed U937 cells; type: cell-based; conditions: 100 µM BzATP, OLT1177 0.1 nM and 100 µM
# In short: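 U937 cells on poly-L-lysine-coated dishes were primed with 1 μg/mL E. coli LPS for 5 h. Whole-cell patch clamp at room temperature, holding −60 mV. BzATP was diluted from a 100-mM stock to 100 µM in bath solution and applied by pressure microperfusion. Test compound (0.1 nM, 100 µM) was given in parallel cultures. ΔI compared by Wilcoxon signed-rank, shown as median with 25th–75th percentiles.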
# NLRP3 inflammasome [3] = assay: Noncanonical NLRP3 inflammasome activation in THP-1 cells; type: cell-based; conditions: Homo sapiens, THP-1, read-out: maximal inhibition of IL-1β release
# In short: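 Wild-type and nlrp3-deficient human THP-1 cells were primed with the […] agonist Pam3CSK4, then transfected with LPS in the presence of test compound. IL-1β release was measured.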
# NLRP3-ASC [4] = target: T1, NLRP3-ASC; assay: Immunofluorescence and FRET analysis of NLRP3-ASC in J774A.1 cells; type: cell-based; conditions: J774A.1, LPS and nigericin, 10 µM
# In short: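 J774A.1 cells stimulated with LPS plus nigericin with test compound at 10 µM. After PBS wash: fixed and permeabilised in 70–30 acetone–methanol, blocked 1 h in 10% normal donkey serum. […] Then Alexa555/Alexa488 secondaries 1 h at room temperature, DAPI nuclei. FRET = Transfer − (Fd/D) − (Fa/Aa). Three independent experiments.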
# J774A.1 cells = assay: LDH release from J774A.1 cells; type: cell-based, mouse; conditions: J774A.1, LPS/ATP, P < 0.05
# In short: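 J774A.1 cells were stimulated with LPS plus ATP in the presence of increasing concentrations of test compound. LDH release was measured and reported as mean ± SEM. Data are representative of three independent experiments.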
# NLRP3 inflammasome [5] = assay: IL-1β release from freshly obtained human blood neutrophils; type: cell-based; conditions: primary human neutrophils
# In short: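 Freshly obtained human blood neutrophils were stimulated with LPS and ATP with test compound at 0.1, 1 and 10 µM. Supernatant IL-1β was measured by ELISA, and mature 17 kDa IL-1β by Western blot. IL-1β precursor was measured in the cell lysates. Data are mean ± SEM of cells from three healthy donors.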
# NLRP3 inflammasome [6] = assay: NLRP3 inflammasome stimulation of J774A.1 macrophages; type: cell-based, mouse
# muscle metabolism = assay: Metabolomics analysis of quadriceps muscle after in vivo LPS challenge; design: species or system mouse; conditions: mice, muscle 2 h after LPS, vs vehicle
# In short: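 Mice were treated with test compound or vehicle and challenged with LPS i.p. Muscle was excised 2 h after LPS for metabolomic profiling of glutathione species, adenylates and TCA intermediates. Results are in arbitrary units, mean ± SEM, n = 3 mice per group.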
# T1 sequence (Q8R4B8 whole entry): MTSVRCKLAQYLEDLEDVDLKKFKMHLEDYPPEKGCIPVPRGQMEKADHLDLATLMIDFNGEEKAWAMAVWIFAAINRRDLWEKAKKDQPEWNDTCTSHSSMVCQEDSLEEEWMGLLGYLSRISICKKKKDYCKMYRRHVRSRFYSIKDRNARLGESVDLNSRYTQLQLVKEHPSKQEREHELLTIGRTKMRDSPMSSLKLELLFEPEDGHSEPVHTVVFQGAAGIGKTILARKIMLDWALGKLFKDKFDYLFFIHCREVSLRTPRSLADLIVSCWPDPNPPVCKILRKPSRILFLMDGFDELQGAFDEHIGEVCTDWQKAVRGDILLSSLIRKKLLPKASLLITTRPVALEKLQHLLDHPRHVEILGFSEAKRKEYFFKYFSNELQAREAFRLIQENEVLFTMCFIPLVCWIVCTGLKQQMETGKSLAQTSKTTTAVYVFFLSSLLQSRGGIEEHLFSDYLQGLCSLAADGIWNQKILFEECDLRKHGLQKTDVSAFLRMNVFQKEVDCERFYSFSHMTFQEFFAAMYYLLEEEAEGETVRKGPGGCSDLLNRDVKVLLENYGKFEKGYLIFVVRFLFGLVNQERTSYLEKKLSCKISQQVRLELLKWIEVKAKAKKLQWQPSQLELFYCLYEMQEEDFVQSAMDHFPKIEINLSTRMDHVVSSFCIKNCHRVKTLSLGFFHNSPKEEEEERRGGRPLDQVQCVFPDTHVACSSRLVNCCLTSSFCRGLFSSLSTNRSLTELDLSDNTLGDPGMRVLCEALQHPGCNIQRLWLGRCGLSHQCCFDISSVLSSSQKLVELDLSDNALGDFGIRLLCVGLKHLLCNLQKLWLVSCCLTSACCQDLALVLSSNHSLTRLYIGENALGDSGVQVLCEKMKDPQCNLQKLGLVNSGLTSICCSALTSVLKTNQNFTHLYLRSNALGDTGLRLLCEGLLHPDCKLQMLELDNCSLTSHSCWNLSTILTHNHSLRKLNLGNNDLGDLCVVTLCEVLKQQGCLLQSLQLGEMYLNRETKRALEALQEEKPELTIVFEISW
# Human recombinant NLRP3, sequence (Q96P20 whole entry): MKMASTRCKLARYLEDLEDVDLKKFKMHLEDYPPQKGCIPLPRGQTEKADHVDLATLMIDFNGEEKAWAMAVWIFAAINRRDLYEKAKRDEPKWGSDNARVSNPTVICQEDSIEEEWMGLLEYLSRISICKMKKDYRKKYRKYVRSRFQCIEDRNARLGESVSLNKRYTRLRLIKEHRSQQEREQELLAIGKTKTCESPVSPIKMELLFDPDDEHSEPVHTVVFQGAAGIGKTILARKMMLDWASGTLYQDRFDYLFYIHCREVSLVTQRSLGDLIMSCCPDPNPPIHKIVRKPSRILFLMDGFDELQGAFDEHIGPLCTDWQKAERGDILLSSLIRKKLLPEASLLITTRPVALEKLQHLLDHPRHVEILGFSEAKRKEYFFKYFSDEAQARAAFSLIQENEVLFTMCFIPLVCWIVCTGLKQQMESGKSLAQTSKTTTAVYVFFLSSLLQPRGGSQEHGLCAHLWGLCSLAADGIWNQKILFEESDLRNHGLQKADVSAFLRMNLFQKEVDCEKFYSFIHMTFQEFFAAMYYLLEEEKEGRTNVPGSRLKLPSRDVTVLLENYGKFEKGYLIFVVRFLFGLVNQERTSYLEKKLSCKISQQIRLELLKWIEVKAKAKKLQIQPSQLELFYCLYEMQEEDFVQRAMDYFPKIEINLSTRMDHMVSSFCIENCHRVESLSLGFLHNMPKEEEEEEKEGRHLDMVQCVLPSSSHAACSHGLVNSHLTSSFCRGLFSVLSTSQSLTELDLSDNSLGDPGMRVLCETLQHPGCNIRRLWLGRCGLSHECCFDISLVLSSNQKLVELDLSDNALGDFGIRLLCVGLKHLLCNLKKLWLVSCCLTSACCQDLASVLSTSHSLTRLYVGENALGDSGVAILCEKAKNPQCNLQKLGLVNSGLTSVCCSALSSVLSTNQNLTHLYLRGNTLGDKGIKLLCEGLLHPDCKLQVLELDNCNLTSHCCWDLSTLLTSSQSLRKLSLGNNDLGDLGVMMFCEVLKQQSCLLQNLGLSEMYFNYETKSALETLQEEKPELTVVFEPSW
# P2X7R, sequence (Q99572 whole entry, the tested form may be a part): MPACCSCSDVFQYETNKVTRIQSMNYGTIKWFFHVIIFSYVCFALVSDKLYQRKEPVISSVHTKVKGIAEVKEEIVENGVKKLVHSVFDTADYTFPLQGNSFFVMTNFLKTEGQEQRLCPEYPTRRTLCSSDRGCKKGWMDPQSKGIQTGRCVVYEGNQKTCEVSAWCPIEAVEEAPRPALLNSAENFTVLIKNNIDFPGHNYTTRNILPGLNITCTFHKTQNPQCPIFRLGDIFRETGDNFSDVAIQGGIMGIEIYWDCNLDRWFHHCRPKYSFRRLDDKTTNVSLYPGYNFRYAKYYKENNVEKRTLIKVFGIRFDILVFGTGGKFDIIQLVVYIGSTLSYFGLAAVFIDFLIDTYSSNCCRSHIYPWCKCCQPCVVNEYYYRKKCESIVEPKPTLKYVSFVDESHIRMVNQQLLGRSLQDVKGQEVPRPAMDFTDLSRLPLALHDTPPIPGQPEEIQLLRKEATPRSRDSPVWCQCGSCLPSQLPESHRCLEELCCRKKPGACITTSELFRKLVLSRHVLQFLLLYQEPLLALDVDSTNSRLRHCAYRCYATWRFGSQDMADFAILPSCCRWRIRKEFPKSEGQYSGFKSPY
smiles,measurement,setting,value
CS(=O)(=O)CCC#N [OLT1177],reduction in STAT3 phosphorylation,STAT3,33%
same,mean maximum plasma concentration at steady state,[1]; 100 mg/d for eight consecutive days,36.0 µM
same,mean maximum plasma concentration at steady state,[1]; 300 mg/d for eight consecutive days,118.6 µM
same,mean maximum plasma concentration at steady state,"[1]; 1,000 mg/d for eight consecutive days",310.9 µM
same,Cmax,[1]; 100 mg,4800 ng/mL
same,Cmax,[1]; 300 mg,15800 ng/mL
same,Cmax,[1]; 1000 mg,41400 ng/mL
same,reduction in Fyn phosphorylation,Fyn,35%
same,NLRP3-mediated ASC recruitment (immunoprecipitation),NLRP3-ASC [2],reduction
same,steady-state phosphorylated IKK,"IKK; fresh CD11b+CD3- spleen cells, mice 200 mg/kg i.p. x5, vs vehicle",no statistically significant changes
same,phosphorylated IKK after in vitro LPS,"IKK; spleen cells from treated mice, LPS 30 min ex vivo",significant reduction
same,reduction in Src activation (phosphorylation),Src,26%
same,subjects reporting treatment-emergent adverse events,"Human safety study; all cohorts incl. placebo, 100-1,000 mg single and multiple dose",Seven of 35 subjects
same,relationship of reported AEs to OLT1177 (investigator),"Human safety study; all cohorts, each resolved spontaneously",unrelated
same,hematologic or coagulation values vs baseline,Human safety study; any time during the study,No significant changes
same,overall safety / toxicities in healthy humans,"Human safety study; oral doses up to 1,000 mg each day for 8 d","neither adverse effects nor biochemical or hematological changes; also recorded: safe and well-tolerated; also recorded: no clinical, hematological, or organ toxicities observed"
same,physical examination vs predrug examination,Human safety study; subjects exposed to OLT1177,no change
same,ATPase activity of recombinant NLRP3,Human recombinant NLRP3,inhibited
same,BzATP-induced ion current change (P2X7R activation),P2X7R,not affected
same,inhibition at 10 µM,NLRP3 inflammasome [3],70%
same,ASC speck structures (immunofluorescence),NLRP3-ASC [4],reduction
same,NLRP3-ASC association (FRET intensity),NLRP3-ASC [4],significant lower
same,release of LDH (cell death),J774A.1 cells,significantly reduced
same,total intracellular pool of the IL-1β precursor,NLRP3 inflammasome [5]; LPS/ATP,without affecting
same,release of IL-1β,"NLRP3 inflammasome [5]; LPS/ATP, 0.1, 1, and 10 µM",prevented
same,release of IL-1β,"NLRP3 inflammasome [6]; J774A.1 (Fig. S7B), LPS/nigericin, OLT1177 in combination with ACHP",to the levels of unstimulated cells
same,"reduction of IL-1β secretion, OLT1177 compared with MCC950","NLRP3 inflammasome [6]; J774A.1, LPS and ATP, 10 to 0.01 µM",comparable
same,IL-1β release,"NLRP3 inflammasome [6]; J774A.1, LPS and nigericin",inhibited
same,TNFα levels,"NLRP3 inflammasome [6]; J774A.1, LPS and nigericin",without affecting
same,TNFα levels in supernatants,"NLRP3 inflammasome [6]; J774A.1, LPS/ATP",no effect
same,intracellular level of the IL-1β and caspase-1 precursors,"NLRP3 inflammasome [6]; J774A.1, LPS/ATP",no changes
same,reduction of IL-1β secretion,"NLRP3 inflammasome [6]; J774A.1, LPS/ATP, nanomolar concentrations of OLT1177",50%
same,concentration that significantly reduced IL-1β release,"NLRP3 inflammasome [6]; in vitro, across cell types",≤ 1 µM
same,muscle ATP,muscle metabolism,higher levels
same,muscle GSH/GSSG ratio,muscle metabolism,increased
same,muscle citrate,muscle metabolism,accumulation
